Here are results for ten compounds from ChEMBL document CHEMBL2086298, “Synthesis and biological evaluation of fatty acyl ester derivatives of (-)-2',3'-dideoxy-3'-thiacytidine” (J Med Chem, 2012).

One may read the EC50 as the concentration giving half of the maximal effect. The IC50 is the midpoint of a concentration-inhibition curve. By IC90 is commonly meant the point of the concentration-response curve where the effect stands at 90%. As usually defined, the CC50 is the concentration that lowers cell viability or growth by half. High values mean lower toxicity to the cells, low ones greater toxicity to the cells.

For data set [1], the system named is Human immunodeficiency virus 1. Put plainly: Antiviral activity against HIV1 3B assessed as inhibition of infection in HeLa P4/R5 cells expressing CD4 receptor and beta-gal incubated for 2 hrs followed by compound-wash out measured after 46 hrs by single round infection MAGI assay. Type of data set: functional, organism-based. Particulars: Human immunodeficiency virus 1, 3B; call rule not given here. The gist of the method:
(§1)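 P4R5 MAGI cells (CD4 and coreceptor expressing) were seeded at 1.2 × 10⁴ cells/well about 18 h before infection. They were exposed for 2 h at 37 °C to cell-free HIV-1 with or without compound, then washed and cultured 46 h more. Infection was read by β-galactosidase reporter chemiluminescence as a percentage of untreated infection. EC₅₀ came from regression, with triplicate wells per concentration.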

Data set [2] has as its system Human immunodeficiency virus 1. Put plainly: Antiviral activity against HIV1 BaL assessed as inhibition of infection in HeLa P4/R5 cells expressing CD4 receptor and beta-gal incubated for 2 hrs followed by compound-wash out measured after 46 hrs by single round infection MAGI assay. The settings on record: Human immunodeficiency virus 1, BaL. Type of data set: functional, organism-based. A digest of the protocol:
as §1

The subject of a further data set is HeLa. Put plainly: Cytotoxicity against human HeLa P4/R5 cells incubated for 2 hrs followed by compound-wash out measured after 46 hrs by MTT assay. In general terms: Tetrazolium assays rely on reduction of a dye to a coloured formazan, in cell work by metabolically active cells.
Data set [3] concerns Human immunodeficiency virus 1. Put plainly: Antiviral activity against HIV1 94US3393IN clade B clinical isolate infected in PHA-stimulated human PBMC assessed as inhibition of viral replication incubated for 6 hrs followed by compound-wash out measured after 6 days by liquid scintillation counting. Type of data set: functional, organism-based. The settings on record: Human immunodeficiency virus 1, 94US3393IN clade B.

Data set [4] has as its system Human immunodeficiency virus 1. Put plainly: Antiviral activity against HIV1 98USMSC5016 clade C clinical isolate infected in PHA-stimulated human PBMC assessed as inhibition of viral replication incubated for 6 hrs followed by compound-wash out measured after 6 days by liquid scintillation counting. Type of data set: functional, organism-based. The settings on record: Human immunodeficiency virus 1, 98USMSC5016 clade C.

Data set [5] concerns Human immunodeficiency virus 1. Put plainly: Antiviral activity against NNTRI-resistant HIV1 A-17 clade B clinical isolate infected in PHA-stimulated human PBMC assessed as inhibition of viral replication incubated for 6 hrs followed by compound-wash out measured after 6 days by liquid scintillation counting. Type of data set: functional, organism-based. Particulars: Human immunodeficiency virus 1, A-17 clade B.

Data set [6] deals with Human immunodeficiency virus 1. Put plainly: Antiviral activity against NRTI-resistant HIV1 71361-1 clade B clinical isolate infected in PHA-stimulated human PBMC assessed as inhibition of viral replication incubated for 6 hrs followed by compound-wash out measured after 6 days by liquid scintillation counting. Type of data set: functional, organism-based. Particulars: Human immunodeficiency virus 1, 71361-1 clade B.

For data set [7], the system named is Human immunodeficiency virus 1. Put plainly: Antiviral activity against multidrug-resistant HIV1 4755-5 clade B clinical isolate infected in PHA-stimulated human PBMC assessed as inhibition of viral replication incubated for 6 hrs followed by compound-wash out measured after 6 days by liquid scintillation counting. Type of data set: functional, organism-based. Particulars: Human immunodeficiency virus 1, 4755-5 clade B.

The nature of data set [8]: Cytotoxicity against PHA-stimulated human PBMC incubated for 6 hrs followed by compound-wash out measured after 6 days. Type of data set: cell-based. The gist of the method:
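PHA-P-stimulated PBMCs pooled from at least two normal donors were exposed to compound dilutions for 6 h. Cells were then washed by medium replacement and centrifugation (~200g, 10 min) and cultured 6 days or until peak RT activity. Cytotoxicity was monitored by MTS on the same plates used for antiviral testing, alongside drug-plus-medium control wells without cells.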

The test system of data set [9] is CCRF-CEM. Put plainly: Cellular uptake in human CCRF-CEM cells at 50 uM after 1 hr by HPLC analysis. Type of data set: ADME, cell-based. A digest of the protocol: (§2)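 CCRF-CEM cells were grown in serum-free RPMI to ~70–80% confluency (1 × 10⁶ cells/mL), then given medium containing 50 μM compound at 37 °C for 1–72 h. Pellets were washed in ice-cold PBS and extracted with methanol/chloroform/isopropanol (4:3:1), then filtered. Parent ester and products were tracked by analytical HPLC at 265 nm using a water/acetonitrile (0.1% TFA) gradient.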

The test system of data set [10] is CCRF-CEM. Put plainly: Drug metabolism in human CCRF-CEM cells assessed as compound hydrolysis at 50 uM after 1 hr by HPLC analysis. Type of data set: ADME, cell-based. The gist of the method:
as §2

Data set [11] deals with CCRF-CEM. Put plainly: Drug metabolism in human CCRF-CEM cells assessed as compound hydrolysis at 50 uM after 1 hr by HPLC analysis.
Data set [12] deals with Human immunodeficiency virus 1. Put plainly: Ratio of lamivudine EC50 to compound EC50 for HIV1 by cell-based assay. Type of data set: functional.
In data set [13] the test system is Human immunodeficiency virus 1. Put plainly: Antiviral activity against HIV1 by cell-based assay. Type of data set: functional, organism-based.
For data set [14], the system named is Human immunodeficiency virus. Put plainly: Antiviral activity against HIV infected in human CEM-SS cells. Particulars: Human immunodeficiency virus 1, CEM-SS. Type of data set: functional, organism-based.

Each structure is given as a SMILES string.

With `[N-]=[N+]=NCCCCCCCCCCCC(=O)Nc1ccn([C@@H]2CS[C@H](CO)O2)c(=O)n1`, the EC50 in data set [1] was 29.4 µM; in [2], 3.8 µM; in the data set on HeLa, more than 221 µM.

On to `CCCCCCCCCCCCCC(=O)Nc1ccn([C@@H]2CS[C@H](COC(=O)CCCCCCCCCCCCC)O2)c(=O)n1`, for which the EC50 in data set [1] is more than 154 µM; in data set [2], 135 µM; in the data set on HeLa it was more than 154 µM.

In the case of `CCCCCCCCCCCCCC(=O)OC[C@@H]1O[C@H](n2ccc(N)nc2=O)CS1`, the half-maximal inhibitory concentration (IC50) in [3] was 0.0042 µM; in [4] it was 0.0019 µM; in data set [5] it was 0.0028 µM; in data set [6], 0.0433 µM; in data set [7] it was 5.09 µM. The IC90 is 0.015 µM in data set [3]; 0.0275 µM in [4]; 0.0311 µM in data set [5]; 0.253 µM in data set [6]; more than 6.83 µM in data set [7]. The CC50 in [8] is more than 6.83 µM. The Drug uptake entry with CCRF-CEM [9] is recorded as “Active”. Further, the Drug metabolism result with CCRF-CEM [10] and in the data set on CCRF-CEM [11] was “Active” in each case. For the same compound, the concentration giving a half-maximal response (EC50) was 0.5 µM in data set [1], 0.2 µM in data set [2] and more than 228 µM with HeLa.

Regarding `CCCCCCCCCCCCCC(=O)Nc1ccn([C@@H]2CS[C@H](CO)O2)c(=O)n1`, the “Ratio EC50” value in data set [12] is given as 115. The EC50 in data set [1] is 10.9 µM; in data set [2] it was 0.7 µM; with HeLa it was more than 228 µM.

In the case of `[N-]=[N+]=NCCCCCCCCCCCC(=O)Nc1ccn([C@@H]2CS[C@H](COC(=O)CCCCCCCCCCCN=[N+]=[N-])O2)c(=O)n1`, the EC50 in [1] is 148 µM; in data set [2], 72.6 µM; in the data set with HeLa it was more than 148 µM.

`[N-]=[N+]=NCCCCCCCCCCCC(=O)OC[C@@H]1O[C@H](n2ccc(N)nc2=O)CS1`: the EC50 in [1] was 0.9 µM; in data set [2] it was 0.7 µM; with HeLa it was more than 221 µM.

Turning to `CCSCCCCCCCCCCCC(=O)OC[C@@H]1O[C@H](n2ccc(N)nc2=O)CS1`, the EC50 was 2.3 µM in data set [1], 0.2 µM in data set [2] and more than 212 µM in the data set with HeLa.

Consider `Nc1ccn([C@@H]2CS[C@H](CO)O2)c(=O)n1` [LAMIVUDINE], for which the EC50 is 80.3 µM in [13] and more than 437 µM with HeLa. This compound returned a CC50 in data set [8] of more than 13.1 µM.

`CCSCCCCCCCCCCCC(=O)Nc1ccn([C@@H]2CS[C@H](CO)O2)c(=O)n1`: the EC50 is 5.3 µM in data set [1], 0.4 µM in data set [2] and more than 212 µM in the data set with HeLa.

Turning to `CCSCCCCCCCCCCCC(=O)O`, in data set [14], the EC50 worked out at 9.4 µM.
